Reference: ChEMBL document CHEMBL4351001, “2-Aminoimidazole-based antagonists of the 5-HT6 receptor - A new concept in aminergic GPCR ligand design” (Eur J Med Chem, 2019)
In brackets after ≈: the same amount, converted by molar mass. Activity calls are given as the source filed them. No cut-off for these calls is given here.

Columns and labels:
D(2) dopamine receptor = D(2) dopamine receptor (Homo sapiens, UniProt P14416); assay: Displacement of [3H]-methylspiperone from human D2 long receptor expressed in HEK293 cells measured after 1 hr by liquid scintillation counter method; format: cell-based
Chain of D(2) dopamine receptor (P14416 whole entry): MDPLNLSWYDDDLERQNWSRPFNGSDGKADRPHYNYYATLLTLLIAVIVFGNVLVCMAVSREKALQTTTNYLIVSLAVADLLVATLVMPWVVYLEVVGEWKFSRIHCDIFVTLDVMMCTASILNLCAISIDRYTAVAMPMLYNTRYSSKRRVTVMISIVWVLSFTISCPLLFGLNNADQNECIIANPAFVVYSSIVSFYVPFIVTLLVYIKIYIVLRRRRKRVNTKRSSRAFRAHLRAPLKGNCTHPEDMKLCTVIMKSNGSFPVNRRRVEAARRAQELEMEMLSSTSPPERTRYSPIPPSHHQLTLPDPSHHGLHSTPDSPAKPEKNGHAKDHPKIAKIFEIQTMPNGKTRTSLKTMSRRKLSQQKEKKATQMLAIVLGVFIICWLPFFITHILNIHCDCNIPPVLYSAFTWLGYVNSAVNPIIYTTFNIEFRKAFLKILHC
Outline: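 HEK293 membranes stably expressing human D2L receptor, incubated 1 h at 37°C, then filtered and retained radioactivity counted; (+)-butaclamol 1 μM defines nonspecific binding. Tested in triplicate at 7–8 concentrations (10⁻¹¹–10⁻⁴ M); Ki via Cheng-Prusoff, averaged over at least two independent experiments.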

[1] = target: T1, 5-hydroxytryptamine receptor 1A (Homo sapiens, UniProt P08908); assay: Displacement of [3H]-8-OH-DPAT from human 5HT1A receptor expressed in HEK293 cells incubated for 1 hr by liquid scintillation counter method; format: cell-based
T1 sequence (P08908 whole entry): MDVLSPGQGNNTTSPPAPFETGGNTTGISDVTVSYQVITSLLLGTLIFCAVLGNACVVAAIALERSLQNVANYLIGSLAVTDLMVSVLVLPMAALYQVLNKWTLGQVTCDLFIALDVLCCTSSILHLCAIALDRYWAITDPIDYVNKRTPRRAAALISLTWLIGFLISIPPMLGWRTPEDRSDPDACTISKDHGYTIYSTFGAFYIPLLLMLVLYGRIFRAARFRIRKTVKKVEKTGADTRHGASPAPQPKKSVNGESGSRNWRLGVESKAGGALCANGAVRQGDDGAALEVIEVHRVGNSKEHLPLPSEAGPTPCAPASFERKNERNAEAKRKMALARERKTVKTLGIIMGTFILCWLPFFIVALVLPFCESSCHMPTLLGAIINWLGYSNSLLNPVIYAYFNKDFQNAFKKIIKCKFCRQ
Outline: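 HEK293 cells stably expressing human 5-HT1AR; membranes in 50 mM Tris–HCl, 0.1 mM EDTA, 4 mM MgCl2, 10 μM pargyline, 0.1% ascorbate; incubated 1 h at room temperature, then filtered. Nonspecific binding defined with 10 μM 5-HT.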

[2] = target: T2, Muscarinic acetylcholine receptor M1 (Homo sapiens) (UniProt P11229); assay: Displacement of [3H] pirenzepine from human recombinant muscarinic M1 receptor at 10^-6 M measured after 60 mins by scintillation counter method relative to control
T2 sequence (whole entry): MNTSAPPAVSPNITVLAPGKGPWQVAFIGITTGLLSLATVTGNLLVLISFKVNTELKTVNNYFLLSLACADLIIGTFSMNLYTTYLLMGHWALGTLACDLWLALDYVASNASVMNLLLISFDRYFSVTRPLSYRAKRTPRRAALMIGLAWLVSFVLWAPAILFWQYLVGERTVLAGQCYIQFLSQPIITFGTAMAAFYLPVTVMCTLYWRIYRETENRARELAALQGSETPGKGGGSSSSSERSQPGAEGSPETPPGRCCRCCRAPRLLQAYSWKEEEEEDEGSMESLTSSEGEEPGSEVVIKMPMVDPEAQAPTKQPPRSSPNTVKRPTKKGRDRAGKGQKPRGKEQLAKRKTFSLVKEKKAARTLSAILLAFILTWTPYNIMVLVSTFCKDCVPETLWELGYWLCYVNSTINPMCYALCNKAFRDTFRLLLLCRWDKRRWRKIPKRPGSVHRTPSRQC

[3] = target: T3, Alpha-1A adrenergic receptor (Rattus norvegicus) (UniProt P43140); assay: Displacement of [3H] prazosin from rat alpha 1A adrenergic receptor at 10^-6 M measured after 60 mins by scintillation counter method relative to control
T3 sequence (whole entry): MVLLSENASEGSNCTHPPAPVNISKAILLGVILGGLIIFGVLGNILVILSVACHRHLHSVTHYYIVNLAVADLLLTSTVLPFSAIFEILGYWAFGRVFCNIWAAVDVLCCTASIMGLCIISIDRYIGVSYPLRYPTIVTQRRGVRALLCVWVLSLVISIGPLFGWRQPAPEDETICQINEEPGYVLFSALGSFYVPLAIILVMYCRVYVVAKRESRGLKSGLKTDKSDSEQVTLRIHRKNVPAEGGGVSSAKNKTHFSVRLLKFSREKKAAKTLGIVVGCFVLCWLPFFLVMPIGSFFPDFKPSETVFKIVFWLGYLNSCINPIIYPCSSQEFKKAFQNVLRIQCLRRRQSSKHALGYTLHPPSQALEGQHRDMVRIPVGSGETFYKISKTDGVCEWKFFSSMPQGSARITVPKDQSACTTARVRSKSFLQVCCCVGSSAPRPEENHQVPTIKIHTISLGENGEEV

[4] = Solubility of compound in water; format: physicochemical
in vitro [5] = details: rat
[6] = target: Histamine H1 receptor (Homo sapiens) (UniProt P35367); assay: Displacement of [3H] pyrilamine from human recombinant H1 histamine receptor at 10^-6 M measured after 60 mins by scintillation counting method relative to control
Chain of Histamine H1 receptor (Homo sapiens) (P35367 whole entry): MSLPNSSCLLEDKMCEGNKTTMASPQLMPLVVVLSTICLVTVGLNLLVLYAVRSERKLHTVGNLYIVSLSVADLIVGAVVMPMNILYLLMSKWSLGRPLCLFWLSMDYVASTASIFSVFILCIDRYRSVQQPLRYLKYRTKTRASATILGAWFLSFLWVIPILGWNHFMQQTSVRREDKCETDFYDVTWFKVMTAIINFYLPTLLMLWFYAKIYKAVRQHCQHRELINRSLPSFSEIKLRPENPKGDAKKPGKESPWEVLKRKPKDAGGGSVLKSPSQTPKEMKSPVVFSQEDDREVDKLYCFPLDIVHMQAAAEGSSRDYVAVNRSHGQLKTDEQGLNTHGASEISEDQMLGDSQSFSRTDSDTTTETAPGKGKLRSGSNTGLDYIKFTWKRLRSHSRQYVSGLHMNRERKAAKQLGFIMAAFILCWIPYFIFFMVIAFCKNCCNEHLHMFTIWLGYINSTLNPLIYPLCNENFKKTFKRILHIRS

in vitro [7] = details: rat; remark: listed apart in the source
[8] = target: T4, 5-hydroxytryptamine receptor 2C (Homo sapiens) (UniProt P28335); assay: Displacement of [3H]mesulergine from human recombinant 5HT2C serotonin receptor at 10^-6M incubated for 120 mins by scintillation counter method relative to control
T4 sequence (whole entry): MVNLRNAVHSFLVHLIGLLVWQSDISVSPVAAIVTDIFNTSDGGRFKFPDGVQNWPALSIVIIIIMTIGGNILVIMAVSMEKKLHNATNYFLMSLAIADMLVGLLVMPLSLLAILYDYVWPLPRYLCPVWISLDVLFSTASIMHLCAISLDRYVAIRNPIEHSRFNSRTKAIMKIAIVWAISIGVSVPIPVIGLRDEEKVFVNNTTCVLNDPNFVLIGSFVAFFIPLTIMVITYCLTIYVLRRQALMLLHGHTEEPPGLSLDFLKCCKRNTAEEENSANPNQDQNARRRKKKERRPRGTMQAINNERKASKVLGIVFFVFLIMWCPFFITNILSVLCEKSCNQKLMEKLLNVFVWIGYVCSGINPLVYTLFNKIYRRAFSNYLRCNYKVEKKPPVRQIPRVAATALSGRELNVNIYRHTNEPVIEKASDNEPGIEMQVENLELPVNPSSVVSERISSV

[9] = target: T5, 5-hydroxytryptamine receptor 6 (Homo sapiens, UniProt P50406); assay: Displacement of [3H]LSD from human 5HT6 receptor expressed in HEK293 cells measured after 1 hr by liquid scintillation counter method; format: cell-based
T5 sequence (P50406 whole entry): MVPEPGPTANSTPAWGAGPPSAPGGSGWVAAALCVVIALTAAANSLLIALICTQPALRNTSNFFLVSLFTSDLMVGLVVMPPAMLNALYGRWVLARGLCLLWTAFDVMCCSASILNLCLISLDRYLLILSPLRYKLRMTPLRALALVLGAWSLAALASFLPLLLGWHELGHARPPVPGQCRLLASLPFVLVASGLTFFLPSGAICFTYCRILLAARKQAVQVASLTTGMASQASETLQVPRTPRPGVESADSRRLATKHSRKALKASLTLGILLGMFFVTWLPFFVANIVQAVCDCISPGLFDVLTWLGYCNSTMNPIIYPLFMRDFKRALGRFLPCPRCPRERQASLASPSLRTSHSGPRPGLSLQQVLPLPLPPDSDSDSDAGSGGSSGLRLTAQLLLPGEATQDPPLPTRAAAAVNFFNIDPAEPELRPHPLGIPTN

[10] = target: T5, 5-hydroxytryptamine receptor 6; assay: Antagonist activity at human 5HT6 receptor expressed in HEK293 cells assessed as inhibition of 5-CT induced cAMP production measured after 30 mins by TR-FRET assay; format: functional, cell-based
[11] = target: 5-hydroxytryptamine receptor 2A (Homo sapiens, UniProt P28223); assay: Displacement of [3H]ketanserin from human 5HT2A receptor expressed in CHOK1 cells incubated for 1 hr by liquid scintillation counter method; format: cell-based; details: read-out: Ki
Chain of 5-hydroxytryptamine receptor 2A (P28223 whole entry): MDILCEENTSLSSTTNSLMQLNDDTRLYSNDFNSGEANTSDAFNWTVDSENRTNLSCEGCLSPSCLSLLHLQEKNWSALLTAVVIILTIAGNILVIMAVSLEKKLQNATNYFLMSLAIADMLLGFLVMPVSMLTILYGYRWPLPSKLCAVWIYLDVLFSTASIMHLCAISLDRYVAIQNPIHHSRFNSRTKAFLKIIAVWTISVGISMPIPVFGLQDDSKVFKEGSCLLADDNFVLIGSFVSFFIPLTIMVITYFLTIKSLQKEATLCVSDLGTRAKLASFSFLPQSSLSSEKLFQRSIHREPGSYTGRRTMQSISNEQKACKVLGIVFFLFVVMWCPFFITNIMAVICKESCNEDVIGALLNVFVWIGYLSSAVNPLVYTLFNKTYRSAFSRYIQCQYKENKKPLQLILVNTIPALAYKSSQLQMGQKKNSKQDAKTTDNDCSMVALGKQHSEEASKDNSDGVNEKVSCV

[12] = target: 5-hydroxytryptamine receptor 7 (Homo sapiens, UniProt P34969); assay: Displacement of [3H]-5-CT from human 5HT7 receptor expressed in HEK293 cells measured after 1 hr by liquid scintillation counter method; format: cell-based
Chain of 5-hydroxytryptamine receptor 7 (P34969 whole entry): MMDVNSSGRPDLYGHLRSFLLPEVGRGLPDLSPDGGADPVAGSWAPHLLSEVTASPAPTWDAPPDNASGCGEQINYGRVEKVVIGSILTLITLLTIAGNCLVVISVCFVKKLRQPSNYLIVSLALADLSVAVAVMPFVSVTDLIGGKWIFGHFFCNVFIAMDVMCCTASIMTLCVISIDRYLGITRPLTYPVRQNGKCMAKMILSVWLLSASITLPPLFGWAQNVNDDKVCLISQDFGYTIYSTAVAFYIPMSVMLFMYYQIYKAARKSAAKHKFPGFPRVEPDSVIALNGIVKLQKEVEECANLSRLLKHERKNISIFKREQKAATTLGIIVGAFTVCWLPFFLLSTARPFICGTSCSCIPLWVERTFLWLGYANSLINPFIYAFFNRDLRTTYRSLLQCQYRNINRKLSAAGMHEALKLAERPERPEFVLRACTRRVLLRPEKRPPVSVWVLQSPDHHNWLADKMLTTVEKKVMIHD

[13] = target: 5-hydroxytryptamine receptor 2B (Homo sapiens) (UniProt P41595); assay: Displacement of [3H] mesulergine from human recombinant 5HT2B receptor at 10^-6 M measured after 60 mins by scintillation counting method relative to control
Chain of 5-hydroxytryptamine receptor 2B (Homo sapiens) (P41595 whole entry): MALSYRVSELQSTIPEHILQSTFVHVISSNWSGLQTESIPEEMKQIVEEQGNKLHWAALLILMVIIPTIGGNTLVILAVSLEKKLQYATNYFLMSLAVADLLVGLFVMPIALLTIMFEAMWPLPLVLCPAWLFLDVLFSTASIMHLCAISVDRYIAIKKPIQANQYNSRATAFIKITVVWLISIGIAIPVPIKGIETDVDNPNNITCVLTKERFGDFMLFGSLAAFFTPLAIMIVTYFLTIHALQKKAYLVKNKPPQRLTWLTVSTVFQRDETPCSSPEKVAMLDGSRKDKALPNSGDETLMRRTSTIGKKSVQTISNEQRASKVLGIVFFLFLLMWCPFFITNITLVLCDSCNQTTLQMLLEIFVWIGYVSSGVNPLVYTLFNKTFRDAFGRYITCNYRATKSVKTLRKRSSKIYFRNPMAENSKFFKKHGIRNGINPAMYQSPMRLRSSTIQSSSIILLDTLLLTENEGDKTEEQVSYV

[14] = target: T6, Muscarinic acetylcholine receptor M5 (Homo sapiens) (UniProt P08912); assay: Displacement of [3H]4-DAMP from human recombinant muscarinic M5 receptor at 10^-6 M measured after 60 mins by scintillation counter method relative to control
T6 sequence (whole entry): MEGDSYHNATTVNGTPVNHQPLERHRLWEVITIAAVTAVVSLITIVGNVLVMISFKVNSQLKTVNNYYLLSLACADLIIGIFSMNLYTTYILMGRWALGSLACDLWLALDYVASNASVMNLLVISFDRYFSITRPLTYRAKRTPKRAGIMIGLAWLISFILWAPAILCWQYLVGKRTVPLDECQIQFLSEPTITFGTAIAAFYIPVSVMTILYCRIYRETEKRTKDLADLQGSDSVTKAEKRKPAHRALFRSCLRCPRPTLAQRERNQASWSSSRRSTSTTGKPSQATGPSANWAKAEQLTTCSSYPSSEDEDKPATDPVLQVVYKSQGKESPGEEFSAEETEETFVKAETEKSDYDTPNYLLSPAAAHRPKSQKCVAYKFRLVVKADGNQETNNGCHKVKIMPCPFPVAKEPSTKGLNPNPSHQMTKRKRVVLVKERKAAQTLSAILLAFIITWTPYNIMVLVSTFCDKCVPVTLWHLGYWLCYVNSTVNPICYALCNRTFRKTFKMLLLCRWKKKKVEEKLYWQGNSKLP

hERG (KCNH2) = hERG (KCNH2) (Homo sapiens, UniProt Q12809); assay: Displacement of [3H] dofetilide from human recombinant ERG at 10^-6 M measured after 60 mins by scintillation counting method relative to control; details: probe [3H]dofetilide
Chain of hERG (KCNH2) (Q12809 whole entry): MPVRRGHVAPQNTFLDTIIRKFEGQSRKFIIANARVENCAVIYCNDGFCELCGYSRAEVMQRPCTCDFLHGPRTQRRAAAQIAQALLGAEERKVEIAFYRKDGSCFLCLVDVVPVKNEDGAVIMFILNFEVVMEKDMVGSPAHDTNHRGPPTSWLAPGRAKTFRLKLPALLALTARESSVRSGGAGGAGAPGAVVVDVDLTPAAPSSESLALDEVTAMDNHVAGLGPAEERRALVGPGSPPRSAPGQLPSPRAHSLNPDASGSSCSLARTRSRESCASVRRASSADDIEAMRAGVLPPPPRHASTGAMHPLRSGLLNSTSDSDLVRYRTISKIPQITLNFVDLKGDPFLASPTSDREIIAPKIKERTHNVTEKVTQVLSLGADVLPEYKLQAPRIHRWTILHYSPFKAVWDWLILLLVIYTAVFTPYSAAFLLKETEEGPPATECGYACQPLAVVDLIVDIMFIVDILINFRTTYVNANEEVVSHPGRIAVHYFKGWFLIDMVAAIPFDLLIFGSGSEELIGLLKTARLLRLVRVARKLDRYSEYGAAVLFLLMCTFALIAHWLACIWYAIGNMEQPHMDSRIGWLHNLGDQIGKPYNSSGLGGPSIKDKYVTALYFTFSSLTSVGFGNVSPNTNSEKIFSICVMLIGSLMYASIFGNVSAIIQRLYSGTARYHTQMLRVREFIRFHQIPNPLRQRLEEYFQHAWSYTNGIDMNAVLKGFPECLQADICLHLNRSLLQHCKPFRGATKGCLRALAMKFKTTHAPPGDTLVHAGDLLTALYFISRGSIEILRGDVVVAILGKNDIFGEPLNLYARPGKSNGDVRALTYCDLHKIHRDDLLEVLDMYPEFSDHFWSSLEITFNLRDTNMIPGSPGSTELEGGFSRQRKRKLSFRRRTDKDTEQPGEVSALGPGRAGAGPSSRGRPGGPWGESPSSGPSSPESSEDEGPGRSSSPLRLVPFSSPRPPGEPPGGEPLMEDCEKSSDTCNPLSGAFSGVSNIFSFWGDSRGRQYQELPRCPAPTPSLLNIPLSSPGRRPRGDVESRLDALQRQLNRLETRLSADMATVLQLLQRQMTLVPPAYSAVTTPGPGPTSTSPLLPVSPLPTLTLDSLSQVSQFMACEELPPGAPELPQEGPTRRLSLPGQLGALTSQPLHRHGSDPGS

[15] = Stability of compound in rat liver microsomes; format: ADME, Microsome
Outline: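 Incubation in triplicate with rat liver microsomes at 37°C with NADP, G6P, G6P dehydrogenase and MgCl2. Verapamil and donepezil served as microsomal activity standards.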

Rattus norvegicus = assay: Reversal of scopolamine induced cognitive impairment impairment in Sprague-Dawley rat at 1 mg/kg, po pre treated for 2 hrs followed by scopolamine addition further treated for 30 mins and measured after 1 hr by novel object recognition test; format: functional, organism-based
Outline: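 Male Sprague–Dawley rats (~250 g); open-field habituation 5 min 24 h before test. Compounds p.o. 120 min and scopolamine 1.25 mg/kg i.p. 30 min before 3-min familiarization trial; 3-min recognition trial 1 h later. Exploration video-tracked; discrimination index computed; one-way ANOVA with Newman–Keuls; n = 9–10 per group; mean ± SEM.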

[16] = target: 5-hydroxytryptamine receptor 2B (Homo sapiens) (UniProt P41595); assay: Antagonist activity at human recombinant 5HT2B receptor expressed in CHOK1 cells at 10^-6 M measured after 30 mins by HTRF assay relative to control; format: cell-based; design: scale not given: the % may be the effect or the level left

SMILES | Ki (D(2) dopamine receptor) [nM] | inhibition [3] [%] | inhibition [8] [%] | Ki [9] [nM] | Ki [11] [nM] | Ki ([1]; read-out: Ki) [nM] | solubility ([4]; buffer) | microsomal CLint (in vitro [5]; microsomes) [µL/min/mg] | half-life (in vitro [7]; microsomes) [min] | Stability [15] | Ki ([12]; read-out: Ki) [nM] | other results
COc1ccc2c(c1)c(-c1[nH]c(NCC(F)F)nc1C)cn2S(=O)(=O)c1ccccc1 | 3980 | 4 | 28 | 21 | 1230 |  |  |  |  |  |  | Ki ([1]; hek293): Not Active; inhibition [2]: -4%; solubility ([4]; water, read-out: solubility): 1000 to 10000 µg/mL (≈ 2.24 to 22.4 mM); microsomal CLint (in vitro [5]; liver microsomes): 39 µL/min/mg; inhibition [6]: 1%; half-life (in vitro [7]; liver microsomes): 36 min; Kb [10]: 13 nM; Ki ([12]; hek293): Not Active
Cc1nc(N)[nH]c1-c1cn(S(=O)(=O)c2ccccc2)c2ccccc12 |  | 12.2 | 71.6 |  | 100 | > 10000 |  |  |  |  |  | inhibition [2]: 3.8%; inhibition [13]: 4.5%; inhibition [14]: 7.6%
CC(=O)Nc1nc(C)c(-c2cn(S(=O)(=O)c3ccccc3)c3ccccc23)[nH]1.Cl |  |  |  |  |  |  |  |  |  |  |  | solubility ([4]; water, read-out: solubility): 100 to 10000 µg/mL; inhibition at 1 h, 1 µM (hERG (KCNH2)): 2.4%
Cc1nc(N)[nH]c1-c1ccc2ccn(S(=O)(=O)c3ccccc3)c2c1.Cl | 708 |  |  | 4 | 1170 | > 10000 | Soluble | 104 | 13 | Unstable | 776 | 
O=S(=O)(c1ccccc1)n1cc(-c2c[n+]3cccnc3[nH]2)c2ccccc21.[Br-] |  |  |  | 50 | > 10000 | > 10000 | Soluble | 230 | 6 | Unstable | > 10000 | 
COc1ccc2c(c1)c(-c1cnc(N)[nH]1)cn2S(=O)(=O)c1ccccc1 |  | 33.1 | 82 |  | 794 | > 10000 |  |  |  |  |  | inhibition [2]: 6.7%; inhibition [13]: 1.7%; inhibition [14]: 5.6%
COc1cc2c(cc1OC)C(=O)C(CC1CCN(Cc3ccccc3)CC1)C2 (stereo not drawn) [DONEPEZIL] |  |  |  |  |  |  |  | 17.6 | 79 |  |  | Activity (Rattus norvegicus): Active
CCC(=O)Nc1nc(C)c(-c2cn(S(=O)(=O)c3ccccc3)c3ccc(OC)cc23)[nH]1 | > 10000 |  |  | 14 |  |  | Insoluble | 17.1 | 81 | Stable | > 10000 | 
CC(=O)Nc1nc(C)c(-c2cn(S(=O)(=O)c3ccccc3)c3ccccc23)[nH]1 [listing 1 of 2 here] | > 10000 |  |  | 25 | > 10000 | > 10000 | Insoluble | 7.3 | 190 | Stable | > 10000 | 
CC(=O)Nc1nc(C)c(-c2ccc3ccn(S(=O)(=O)c4ccccc4)c3c2)[nH]1 |  | -4.2 |  |  | > 10000 |  |  |  |  |  |  | inhibition [6]: -1.9%
CC(=O)Nc1nc(C)c(-c2cn(S(=O)(=O)c3ccccc3)c3ccccc23)[nH]1 [listing 2 of 2 here] |  | -1.5 | 22.4 |  |  |  |  |  |  |  |  | Activity [16]: -1.9%; inhibition [6]: -5.9%; Kb [10]: 1.3 nM
